Sampled rows, rich in hits. Any-hit rate of the full collection: about 3.6%.
ATG4B inhibitor – blocks human ATG4B protease cleavage of LC3 substrate | inhibition, % at 8.33 µM | ATG4B cleavage of LC3-PLA2, NBD-HPC fluorescence, 1 h | 0.51% of 340,000 active | Q9Y4P1; in the data active means inhibition above about 40%
SENP1 inh – inhibitors of human SENP1 SUMO protease catalytic domain | Q9P0U3 | recombinant SENP1 catalytic domain, CyPet-SUMO1-YPet FRET cleavage | inhibition, % at 10 µM | 0.21% of 360,000 active | AID 624204;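 active means inhibition at least 30% at 10 µM, raw YFP signal under a set limit, fluorescence ratio 0.5 to 1.5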
Target sequence (Q9P0U3 419-644 limits assumed): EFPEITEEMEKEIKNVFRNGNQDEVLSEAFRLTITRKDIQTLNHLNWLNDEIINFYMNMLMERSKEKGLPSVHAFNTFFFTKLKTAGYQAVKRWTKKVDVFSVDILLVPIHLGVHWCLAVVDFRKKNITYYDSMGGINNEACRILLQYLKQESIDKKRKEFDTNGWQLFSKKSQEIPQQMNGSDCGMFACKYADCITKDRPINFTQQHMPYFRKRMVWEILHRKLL
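Test system: hSENP1 catalytic domain, recombinant; Amount: 20 pM final SENP1 enzyme; Medium: Tris pH 8 buffer plus EDTA, NaCl, BME, BSA, NP40, catalase; Schedule: 50 min enzyme reaction, room temperature, light-protected; Technique: FRET fluorescence in CFP and YFP emission channels; Controls: no-enzyme wells low, DMSO-plus-enzyme wells high control.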
NR3A LBD binder – modulates the human NR3A ligand-binding domain | NR3A LBD differential scanning fluorimetry, Tm shift; 0% = protein alone, 100% = glycine-bound protein | Tm shift relative to glycine control, % at 25 µM | 2.5% of 340,000 active | AID 1259313;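 active means melting temperature shift of at least 10% of the positive control shift, at one fixed dose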
UCH37 DUB inh – inhibitors of human deubiquitinating enzyme UCH37; 0.33% of 330,000 active; AID 588478; purified proteasome/UCH37, Ub-AMC cleavage fluorescence; Q9Y5K5; inhibition, % (concentration not given with the values);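 active means mean inhibition over replicate wells above about 20%, limit read from the data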
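Signal – fluorescence, ex 355 nm, em 460 nm · System – Proteasome-bound UCH37 · Input – 0.15 nM proteasome as dispensed · Timing – 30 min preincubation with enzyme, 25 min cleavage at room temperature · Read-out basis – percent inhibition of cleavage signal versus uninhibited and no-proteasome wells · Medium – Tris-HCl pH 7.4 with ATP-MgCl2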
NadD block – blocks S. aureus nicotinate mononucleotide adenylyltransferase; AID 602399; 0.78% of 360,000 active; inhibition, % at 20 µM; purified NadD enzyme, colorimetric absorbance read-out; in the data active means inhibition above about 26%
Hits are given with their value; . = inactive; / = no result shown.

SMILES | ATG4B inhibitor | SENP1 inh | NR3A LBD binder | UCH37 DUB inh | NadD block
C/C(C=Nn1c(-c2n[nH]c3c2CCC3)n[nH]c1=S)=C\c1ccco1 | / | / | / | . | /
CC(Oc1ccc(Cl)cc1Cl)C(=O)Nc1ccc(S(=O)(=O)Nc2cnc3ccccc3n2)cc1 (stereo not drawn) | . | / | 18 | . | /
CC(=O)c1ccc(OCCCC(=O)Nc2ccc(S(=O)(=O)N3CCOCC3)cc2)cc1 | . | . | 22.1 | . | .
CCCCC1=CC2=CC(=O)C(C)(OC(=O)CC)C(=O)C2=CN1CCOC (stereo not drawn) | . | . | 61 | . | .
COc1ccc(Cl)cc1C(=O)Nc1ccc(NC(C)=O)cc1 | . | . | . | . | .
CC(C)c1c(C(=O)N/N=C/c2c[nH]c3ccccc23)nnn1-c1nonc1N | . | . | 37.6 | / | .
O=C(Nc1nc(-c2cccc([N+](=O)[O-])c2)cs1)C(c1ccccc1)c1ccccc1 | . | . | . | . | .
Cc1ccccc1-c1nc(CS(=O)CC(=O)NCCc2ccc(Cl)cc2)c(C)o1 (stereo not drawn) | . | . | 489 | . | .
C(=Nn1cnnc1)c1cccc(Oc2ccccc2)c1 | / | / | / | . | /
Cc1ccc(NC(=O)c2ncn(CC(=O)N[C@H](C)c3cccc4ccccc34)n2)cc1C | . | . | 18.5 | . | .
COc1ccc(NC(=O)CN(C)C(=O)CNC(=O)c2sc3ccccc3c2Cl)cc1 | . | . | . | . | .
CN(C)c1ccc(/C=N/N=C2/NC(=O)/C(=C/c3ccc([N+](=O)[O-])cc3)S2)cc1 | . | . | . | / | 50.2
Cc1cnc(C(=O)OCC(=O)Nc2cc(Cl)cc(Cl)c2)cn1 | . | . | 13 | . | .
COC(=O)c1cc2ccsc2n1Cc1ccccc1F | . | . | 17.4 | . | .
O=C1C/C(=C/NCc2ccccc2)C(=O)N1 | . | . | . | . | .
Cc1cc(C)c2c(CC(=O)O)coc2c1 | . | . | . | 29.2 | .
COc1ccc(NC(=S)NN=Cc2ccc(F)c(F)c2)cc1 | / | / | / | . | /
Cc1nn(C)cc1/C=N/NC(=S)Nc1ccc(Cl)cc1Cl | . | . | 18 | / | .
O=C(COc1ccc(NC(=O)c2cccs2)cc1)c1ccc(F)cc1 | . | . | 27.0 | . | .
Cc1cccc(C)c1NC(=O)COc1cccc(C=NNC(=O)C(=O)NCc2ccccc2)c1 | / | / | / | . | /
Cc1ccc(NC(CNS(=O)(=O)c2ccc(Cl)cc2)c2ccccc2)cc1 (stereo not drawn) | . | . | 11 | . | .
Cc1ccc(S(=O)(=O)Nc2ccc(NC(=O)Nc3cccc(C(F)(F)F)c3)cc2)cc1 | . | . | 37 | . | .
COc1ccc(OCC(=O)Nc2ccc(N3CCCCC3)cc2)cc1 | . | . | 18.6 | . | .
COc1cccc(SCc2noc(C(=O)NCCN(C)C)c2C(=O)NCCN(C)C)c1 | . | . | . | 32.0 | .
COc1cccc(C=NNC(=O)c2c(-c3ccccc3)noc2C)c1OC | / | / | / | . | /
SMILES | ATG4B inhibitor | SENP1 inh | NR3A LBD binder | UCH37 DUB inh | NadD block
CC(C)c1ccc2[nH]c(O)c(N=NC(=O)c3cccc(S(=O)(=O)Nc4ccccc4Cl)c3)c2c1 | . | . | . | / | 38
CCOc1ccc(C=NNC(=O)C2CC2)cc1OC | / | / | / | . | /
CCOCCCNS(=O)(=O)c1ccc(NC(=O)c2ccc(OC)c([N+](=O)[O-])c2)cc1 | . | . | 17 | . | .
O=C(Nc1ccccc1)c1ccc(F)c(S(=O)(=O)N2CCOCC2)c1 | . | . | . | . | .
CC(=O)c1ccc(OCC(=O)Nc2ccc(N3CCCCC3)cc2)cc1 | . | . | . | . | .
Cc1ccc(NC(=O)N(Cc2cccs2)Cc2cc3cc4c(cc3[nH]c2=O)OCO4)cc1 | / | / | / | . | /
CCn1c(SCC(=O)NN=C/C=C/c2ccccc2[N+](=O)[O-])nnc1-c1ccc(Cl)cc1 | / | / | / | . | /
Cc1ccc(S(=O)(=O)NNC(=O)Nc2ccc(Cl)c(Cl)c2)cc1 | . | . | . | . | .
CC(=NNS(=O)(=O)c1cccc([N+](=O)[O-])c1)c1cccnc1 | / | / | / | . | /
CCCN(CCC)Cc1c(C(=O)NN=C/C(C)=C\c2ccco2)nnn1-c1nonc1N | / | / | / | . | /
Cc1nc(-c2cccc(NS(=O)(=O)c3ccc4ccccc4c3)c2)cs1 | . | . | 10 | . | .
Cc1ccc(-c2[nH]ncc2C=Nn2c(COc3ccccc3)nc3ccccc3c2=O)cc1 | / | / | / | . | /
CCCCCCCC#Cc1ccccc1/C=N/S(=O)c1ccc(C)cc1 (stereo not drawn) | . | / | 15.8 | / | /
Cc1ccc(C(=O)OCC(=O)c2ccccc2)cc1 | . | . | 18.8 | . | .
O=C(N/N=C/C=C\c1ccccc1[N+](=O)[O-])c1cc(-c2ccccc2)nc2ccccc12 | . | . | 10.5 | / | .
CCOC(=O)C1CCCN(CC(O)=C(C#N)c2nc(-c3ccccc3)cs2)C1 (stereo not drawn) | / | / | / | . | /
COc1ccc2ccccc2c1C=NNC(=O)c1nnn(-c2nonc2N)c1CN(C)C | / | / | / | . | /
CCc1ccc(-c2cc(C(=O)N3N=C(C(F)F)CC3(O)C(F)F)c3ccccc3n2)cc1 (stereo not drawn) | . | . | 22 | . | .
COCCNCC(=O)Nc1ccc(C)c(S(=O)(=O)N2CCCCC2)c1 | . | . | . | . | .

From PubChem
